According to PubChem BioAssay:
Calls of active or inactive are those of the source. Rule as the data show it, unless noted: active = inhibition above about 30%; inactive = the rest.

How the values were obtained:
[1] = Her2 expression decrease, cell viability multiplex – SKBR3 breast tumor cells, AlphaScreen, ATP viability, primary screen (AID 461;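 active = Her2 level under about 52% in both replicate screens, with viability over 70% of control, limit read from the data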;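 as to Her2 level: lower value means less Her2 protein in the cells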;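 as to viability: percent of carrier control wells set as 100% viability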); conditions: SKBR3 Her2 protein level, 18-24 h, measured here: SKBR3 viability, ATP luminescence, at 10 µM
[2] = target: Receptor tyrosine-protein kinase erbB-2 (Homo sapiens) (UniProt P04626); assay: as above; conditions: 18-24 h, at 10 µM, stronger effect = lower value
[3] = reduced viability of SK-BR-3 breast cancer cells – cell-based, 24 h, human, pilot screen (AID 572;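 active = viability at or below 10% of carrier control in both of two separate runs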;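 also: compound exposure lasted between 18 and 24 h rather than exactly 24 h; 100% = carrier-treated control wells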); conditions: SK-BR-3 viability, CellTiter-Glo luminescence, at 10 µM, stronger effect = lower value
[4] = HUVEC growth inhibition – cell-based, human, primary screen (AID 575;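 active = viability at or below 30% in both replicate assays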;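 also: 100% = median of untreated cell wells with 0.1% DMSO on each plate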); conditions: HUVEC proliferation, CellTiter-Glo luminescence, 72 h; at 10 µM; stronger effect = lower value
Outline: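 Test system: primary human umbilical vein endothelial cells; medium: endothelial basal medium with 2% FBS plus growth supplements; dosing: 10 µM compound only; times: 72 h treatment at 37 °C; signal: CTG luminescence; read-out: % viability relative to median vehicle-well signal on each plate; control set: vehicle and MePR control wells; plate: 384-well, collagen-coated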

[5] = H69AR cell proliferation blockers – human, duplicate replicates, primary screen (AID 580;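 active = viability at or under a set limit in both replicates, limit being median viability minus 3 SD, cut at about 48% in these data, passing the limit was not always enough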;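 also: 100% = mean luminescence of untreated wells and 0% = no signal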); conditions: H69AR lung tumor cells viability, ATP luminescence, 72 h; at 10 µM; stronger effect = lower value
[6] = MRP1 drug-resistance reversers in H69AR cells – cell-based, doxorubicin co-treatment, pilot screen (AID 601;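 active = viability loss from added drug above about 55%, and viability with drug at most 40%, in both replicates, limit read from the data, passing the limit was not always enough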); conditions: CellTiter-Glo, 72 h, at 10 µM; for differential viability (reversal): stronger effect = higher value
[7] = yeast transport mutant growth inhibition pilot in 384-well plates, post-Golgi transport modulator project (AID 636; in the data active = inhibition above about 31%); conditions: absorbance 615 nm, about 18 h, stronger effect = higher value
[8] = growth suppression of yeast trafficking mutant, preliminary HTS, modulators of trafficking downstream of Golgi apparatus project, 1536-format plate, OD 615 nm (AID 637); conditions: yeast transport mutant growth, absorbance 615 nm, 18 h; stronger effect = higher value
[9] = H69AR cells + 2 uM doxorubicin, measured here: viability with 2 uM doxorubicin, stronger effect = lower value
[10] = H69AR cells, compound alone cytotoxicity

Receptor tyrosine-protein kinase erbB-2 (Homo sapiens), sequence (P04626 whole entry, looked up): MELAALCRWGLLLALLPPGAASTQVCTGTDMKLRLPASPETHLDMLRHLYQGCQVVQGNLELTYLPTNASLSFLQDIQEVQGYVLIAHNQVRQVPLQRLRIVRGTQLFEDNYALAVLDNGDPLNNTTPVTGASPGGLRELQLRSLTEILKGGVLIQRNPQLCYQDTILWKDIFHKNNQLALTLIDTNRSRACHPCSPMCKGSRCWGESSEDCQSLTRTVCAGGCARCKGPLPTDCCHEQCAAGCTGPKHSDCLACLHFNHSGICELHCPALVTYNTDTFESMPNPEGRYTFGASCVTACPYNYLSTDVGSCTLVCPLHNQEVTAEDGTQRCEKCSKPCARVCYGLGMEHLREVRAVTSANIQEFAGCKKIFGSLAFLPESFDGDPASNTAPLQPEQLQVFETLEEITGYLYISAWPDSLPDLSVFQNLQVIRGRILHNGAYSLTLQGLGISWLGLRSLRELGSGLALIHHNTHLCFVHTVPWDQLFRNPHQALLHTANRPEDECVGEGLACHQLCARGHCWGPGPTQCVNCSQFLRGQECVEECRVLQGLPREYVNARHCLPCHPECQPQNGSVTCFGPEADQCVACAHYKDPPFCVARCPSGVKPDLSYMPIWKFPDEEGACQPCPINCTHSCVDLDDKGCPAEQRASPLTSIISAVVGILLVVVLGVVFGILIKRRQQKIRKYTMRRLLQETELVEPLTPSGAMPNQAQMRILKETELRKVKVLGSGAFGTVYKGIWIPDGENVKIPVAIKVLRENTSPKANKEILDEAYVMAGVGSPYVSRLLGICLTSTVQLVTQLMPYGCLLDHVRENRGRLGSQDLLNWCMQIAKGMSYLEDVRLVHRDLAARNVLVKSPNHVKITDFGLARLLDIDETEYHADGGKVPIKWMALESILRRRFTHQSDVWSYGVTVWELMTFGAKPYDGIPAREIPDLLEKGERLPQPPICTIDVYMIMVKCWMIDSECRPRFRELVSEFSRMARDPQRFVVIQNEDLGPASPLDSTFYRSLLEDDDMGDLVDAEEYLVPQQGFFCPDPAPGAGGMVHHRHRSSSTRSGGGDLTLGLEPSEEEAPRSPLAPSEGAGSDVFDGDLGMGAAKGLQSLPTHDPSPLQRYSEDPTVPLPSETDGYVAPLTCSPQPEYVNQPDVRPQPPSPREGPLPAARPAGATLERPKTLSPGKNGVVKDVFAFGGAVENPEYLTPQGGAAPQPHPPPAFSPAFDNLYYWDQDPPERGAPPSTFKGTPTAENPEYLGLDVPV

SMILES	viability [1] [%]	Her2 level [2]	viability [3]	viability [4]	viability [5]	differential viability (reversal) ([6]; H69AR cells + 2 uM doxorubicin)	viability [6, 9] [%]	viability [6, 10] [%]	inhibition [7]	inhibition [8]
C=CCn1c(COc2cccc(C)c2)nnc1SCC(=O)NC(=O)NCc1ccco1	108	95% (inactive)	108% (inactive)	78.4% (inactive)	78.2% (inactive)	-3.14% (inactive)	81.3	78.2	-5.07% (inactive)	-0.48% (inactive)
O=C(COC(=O)c1cc(S(=O)(=O)N2CCOCC2)ccc1O)NCC1CCCO1 (stereo not given)	91.5	85.5% (inactive)	91.5% (inactive)	98.7% (inactive)	91% (inactive)	-3.47% (inactive)	94.5	91	-6.4% (inactive)	8.36% (inactive)
COc1ccc(S(=O)(=O)N(CCN2CCOCC2)Cc2cc(OC)ccc2OC)cc1	91	88.5% (inactive)	91% (inactive)	96.2% (inactive)	70% (inactive)	3.16% (inactive)	66.8	70	-3.25% (inactive)	-5.08% (inactive)
CCOc1cc(C2NC(=O)N(C)C(C)=C2C(=O)OC)cc(Br)c1O (stereo not given)	112	79.5% (inactive)	112% (inactive)	69.9% (inactive)	93.8% (inactive)	21.3% (inactive)	72.6	93.8	-4.73% (inactive)	4.44% (inactive)
CC1=C(C(=O)OC(C)C)C(C2CC=CCC2)NC(=O)N1 (stereo not given)	95.5	113% (inactive)	95.5% (inactive)	98.5% (inactive)	87.3% (inactive)	-1.42% (inactive)	88.7	87.3	0.77% (inactive)	-10.7% (inactive)
COc1ccc(N2CCN(C(=O)CCNS(=O)(=O)c3ccc(Br)s3)CC2)cc1	64	91.5% (inactive)	64% (inactive)	80.1% (inactive)	88.7% (inactive)	-3.66% (inactive)	92.3	88.7	-4.55% (inactive)	6.72% (inactive)
Oc1ccc(N2CCN(C(c3cccnc3)c3nnnn3Cc3ccccc3)CC2)cc1 (stereo not given)	85	92% (inactive)	85% (inactive)	83.5% (inactive)	90.2% (inactive)	-2.76% (inactive)	92.9	90.2	-4.74% (inactive)	-2% (inactive)
c1ccc(-c2csc(N3CCCCCC3)n2)cc1	91.5	104% (inactive)	91.5% (inactive)	104% (inactive)	100% (inactive)	14.9% (inactive)	85.6	100	-0.27% (inactive)	-4.35% (inactive)
Clc1cccc(-c2nn3c(Cn4cnc5ccccc54)nnc3s2)c1	94.5	82.5% (inactive)	94.5% (inactive)	76.9% (inactive)	94.9% (inactive)	-1.69% (inactive)	96.6	94.9	0.92% (inactive)	5.9% (inactive)
Cc1cc(C(=O)Cn2cncn2)c(C)n1CCc1ccc(F)cc1	64	80% (inactive)	64% (inactive)	105% (inactive)	89.2% (inactive)	-5.71% (inactive)	95	89.2	-5.41% (inactive)	3.11% (inactive)
CCOC(=O)c1cc2ccc(OC)c(OC)c2c(=O)s1	98.5	94% (inactive)	98.5% (inactive)	83.9% (inactive)	83.5% (inactive)	-0.1% (inactive)	83.6	83.5	0.78% (inactive)	-7% (inactive)
CCOC(=O)CC(NS(=O)(=O)c1ccc(NC(C)=O)cc1)c1ccc(OCC)cc1 (stereo not given)	115	100% (inactive)	115% (inactive)	110% (inactive)	90.9% (inactive)	-2.94% (inactive)	93.9	90.9	-7.63% (inactive)	-4.91% (inactive)
O=C(Nc1ccc(SC(F)F)cc1)c1ccc2nccnc2c1	91.5	77.5% (inactive)	91.5% (inactive)	67% (inactive)	92.1% (inactive)	2.67% (inactive)	89.4	92.1	-2.53% (inactive)	-2.54% (inactive)
Nc1c(C(=O)NCc2ccco2)nnn1Cc1ccccc1	85.5	102% (inactive)	85.5% (inactive)	92.1% (inactive)	96% (inactive)	0.935% (inactive)	95.1	96	-6.32% (inactive)	3.33% (inactive)
Cn1c(SCC(=O)c2ccc(-c3ccccc3)cc2)nnc1-c1ccco1	120	93.5% (inactive)	120% (inactive)	93.7% (inactive)	88.1% (inactive)	-2.98% (inactive)	91.1	88.1	-5.6% (inactive)	9.68% (inactive)
CS(=O)(=O)NCc1nnc(SCC(=O)NC2CCCCC2)n1-c1ccc(F)cc1	98.5	100% (inactive)	98.5% (inactive)	102% (inactive)	97.6% (inactive)	9.24% (inactive)	88.4	97.6	-6.18% (inactive)	12.3% (inactive)
